RAD52 inh: inhibitors of human RAD52 DNA annealing; P43351; recombinant RAD52 DNA annealing, FRET fluorescence; inhibition, % at 18.7 µM; 360,000 tested, 0.46% active; AID 651710;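 active = every replicate showing at least 50% inhibition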
INS-1E GSIS act: GLuc luminescence reporter in INS-1E cells, primary screen for activators of glucose-dependent secretion of insulin. INS-1E GLuc reporter insulin secretion, 2-3 h. activation, % at 16.6 µM. 370,000 tested, 0.61% active. AID 743287;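 active = lowest replicate activation of at least 40%, so every replicate reaches that level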;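 also: 0% = median of neutral control wells and 100% = median of IBMX positive control wells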
AF4-AF9 inh: MLL-AF4/AF9 protein interaction inhibition. P42568. inhibition, % at 10 µM. AlphaScreen, biotin-AF4 peptide binding to FLAG-AF9. 350,000 tested, 0.47% active. AID 651704;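 active = every replicate reaching a set inhibition limit, whatever the replicate mean, cut at about 25% in these data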;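 also: 0% = plate neutral control median and 100% = total signal loss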
S100A4 inh HTS: S100A4-myosin IIA interaction inhibition; 360,000 tested, 0.14% active; inhibition, % at 10.7 µM; P26447; S100A4/TAMRA-MyoIIA peptide fluorescence polarization;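 active = mean inhibition of at least 70% across replicates, with every replicate also reaching that level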
Target sequence (P26447 whole entry, looked up): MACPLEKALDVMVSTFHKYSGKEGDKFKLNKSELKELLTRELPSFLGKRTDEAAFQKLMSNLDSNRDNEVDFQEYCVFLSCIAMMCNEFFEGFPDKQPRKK
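Material: human S100A4 monomer with TAMRA-labelled myosin IIA peptide; buffer or medium: HEPES pH 7.2 with CaCl2, KCl, NaCl, DTT, Triton; compound dosing: one concentration per compound; schedule: 5 min incubation before reading; benchmarks: neutral control DMSO, positive control TFP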
RAD54 inh: RAD54 (human) branch migration inhibition | 360,000 tested, 0.14% active | inhibition, % at 10.4 µM | Q92698 | RAD54 Holliday junction branch migration, FAM/BHQ fluorescence | AID 602329;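 active = mean normalized replicate activity at least 40 and at least half of replicates scoring 40 or more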;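 also: 0% = median of neutral control wells and 100% = median of positive control wells; inhibitors cause a drop in the FAM fluorescence signal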
* = called active by the depositor; i = inactive; x = not tested or not shown; ! = not active in a repeat. Sampled rows, rich in hits. Any-hit rate of the full collection: about 1.3%.

SMILES | RAD52 inh | INS-1E GSIS act | AF4-AF9 inh | S100A4 inh HTS | RAD54 inh
C[C@H](CO)N1C[C@H](C)[C@H](CN(C)Cc2ccccc2)Oc2ccc(NS(=O)(=O)c3ccc(Cl)cc3)cc2CC1=O | 16 | -16 | 4 | -1 | 0
COc1cccc(NC(=O)Nc2ccc3c(c2)C(=O)N(C)C[C@H](OC)[C@@H](C)CN[C@H](C)CO3)c1 | 67* | -2 | 15 | -2 | 24
Cc1cc2cc(CNC(=O)Nc3cccc(Cl)c3)ccc2n1C | -38 | 8 | 0 | 78* | -3
C=CCn1c(SCC(=O)Nc2ccc(-c3nc4ccc(C)cc4s3)cc2)nnc1-c1ccccc1 | x | 122* | x | x | 0
CC(=O)N1[C@@H]2Cn3c(ccc(-c4ccccc4)c3=O)[C@H]1[C@@H](C(=O)N1CCCCC1)[C@@H]2CO | 59* | 5 | 0 | 2 | 6
CSc1ncccc1C(=O)NCCc1ccccc1F | -9 | 73* | -3 | -5 | 9
O=C(NCc1ccccc1)c1nc(S(=O)(=O)Cc2ccccc2)ncc1Cl | -10 | 42 | 2 | -6 | 4
C[C@H](CO)N1C[C@H](C)[C@H](CN(C)C(=O)c2ccc(F)cc2)Oc2ncc(-c3ccc(F)cc3)cc2C1=O | -2 | -6 | -3 | 1 | 3
O=C(O)CCNc1cc(N2CCN(C(=O)c3ccco3)CC2)c2noc3c2c1C(=O)c1ccccc1-3 | i | -8 | 56* | -42 | -280
CN1C(=O)c2cc(NC(=O)c3ccccc3F)ccc2OC[C@@H]2O[C@@H](CC(=O)NCc3ccc4c(c3)OCO4)CC[C@H]21 | 8 | -8 | -3 | 8 | 0
O=C(c1ccccc1NS(=O)(=O)c1ccccc1[N+](=O)[O-])N1CCOCC1 | x | -6 | x | x | 5
O=S(=O)(Nc1ccc(-c2ccc3nncn3n2)cc1)c1ccccc1F | -3 | 24 | -1 | -18 | 0
O=C1C(NS(=O)(=O)c2ccc(Cl)cc2)=C(N2CCCCC2)C(=O)c2ccccc21 | -14 | 10 | 40* | -3 | x
CC1=C(C(=O)OCc2ccccc2)C(c2cccnc2)c2c(n(C)c(=O)n(C)c2=O)N1 (centres undefined) | -12 | 42*! | 3 | -1 | 12
CCCCCCCCN1C(=O)[C@H](CC(=O)N2CCCCC2)C[C@@]2(C(=O)OC)CC(C)(C)CC=C12 | -8 | 81* | x | 4 | x
CO[C@@H]1CN(C)C(=O)c2cc(NS(=O)(=O)c3cccc(F)c3)ccc2OC[C@H](C)NC[C@@H]1C | -19 | -8 | -4 | -8 | 7
COc1ccccc1-c1c(C)nn2c(-c3ccccc3)cc(C)nc12 | -8 | -1 | 27* | 0 | x
CCOc1ccc2nc(NCCNC(=O)Nc3cccc(C)c3)c(C#N)cc2c1 | x | 320* | x | x | -8
CCCCc1c(-c2ccccc2F)ncn1CCc1ccccc1OC | 16 | 64* | 7 | -4 | x
CNC(=O)CSc1nc2cccnc2n1C1CCCCC1 | -8 | 26 | -19 | -12 | 0
C=CCn1c(-c2csc(-c3ccc(OC)c(OC)c3)n2)n[nH]c1=S | -13 | 83* | -4 | -2 | x
CCC1CCCCN1S(=O)(=O)c1ccc(NC(=O)c2nc(S(C)(=O)=O)ncc2Cl)cc1 (centres undefined) | -23 | 72* | 2 | 1 | -4
C[C@H]1CN([C@@H](C)CO)C(=O)c2cc(-c3ccc(C#N)cc3)cnc2O[C@H]1CN(C)Cc1cccnc1 | 9 | -1 | -5 | -2 | 1
O=C(C1CC1)N1C[C@@H]2[C@H](c3ccccc31)[C@@H](CO)N2C(=O)c1ccccn1 | -4 | 2 | -13 | 1 | -20
COc1ccc(C)cc1NC(=O)c1cnc2scc(C)n2c1=O | -7 | 2 | 1 | -4 | -6
COc1ccc(CCC(C)NC(=O)CCc2ccccc2)c(OC)c1 (centres undefined) | -6 | -21 | -2 | 3 | -1
